What was measured:
Assay type in all cases: functional, cell-based
HuCC-A1 = test: Anticancer activity against human HuCCa1 cells assessed as reduction in cell viability measured after 72 hrs by SRB assay; conditions: HuCC-A1, 72 h
Method in brief: (§1)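 Adherent cells seeded at 10^4 cells/well and exposed 72 h to compound at 0.1–50 μM, dissolved in DMSO (less than 0.05%). Ellipticine served as positive control. Afterwards cells washed, fixed with TCA, stained with 0.4% SRB in 1% acetic acid. Bound dye extracted and OD read at 515 nm; IC50 derived.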

MCF7 = test: Anticancer activity against human MCF7 cells assessed as reduction in cell viability measured after 72 hrs by SRB assay; conditions: MCF7, 72 h; method in brief: as §1
[1] = Anticancer activity against human KKU-M213 cells assessed as reduction in cell viability measured after 72 hrs by SRB assay; conditions: KKU-M213, 72 h; method in brief: as §1
[2] = Anticancer activity against human KKU055 cells assessed as reduction in cell viability measured after 72 hrs by SRB assay; method in brief: as §1
A549 = test: Anticancer activity against human A549 cells assessed as reduction in cell viability measured after 72 hrs by SRB assay; conditions: A549, 72 h; method in brief: as §1
HT-29 = test: Anticancer activity against human HT-29 cells assessed as reduction in cell viability measured after 72 hrs by SRB assay; conditions: HT-29, 72 h; method in brief: as §1
P388 = test: Anticancer activity against mouse P388 cells assessed as reduction in cell viability measured after 48 hrs by SRB assay; conditions: P388, 48 h
Method in brief: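 Suspension cells seeded at 10^4 cells/well and exposed 48 h to compound at 0.1–50 μM, dissolved in DMSO (less than 0.05%). Ellipticine served as positive control. Then washed, TCA-fixed, stained with 0.4% SRB in 1% acetic acid. Protein-bound dye extracted and absorbance read at 515 nm; IC50 taken.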

[3] = Anticancer activity against rat ASK cells assessed as reduction in cell viability measured after 72 hrs by SRB assay; method in brief: as §1
KB = test: Anticancer activity against human KB cells assessed as reduction in cell viability measured after 72 hrs by SRB assay; method in brief: as §1

Structure (SMILES) | IC50 (HuCC-A1) | IC50 (MCF7) | IC50 [1] | IC50 [2] | IC50 (A549) | IC50 (HT-29) | IC50 (P388) | IC50 [3] | IC50 (KB)
C=C1CC[C@@H]2[C@](C)(COC(C)=O)[C@H](OC(C)=O)CC[C@@]2(C)[C@@H]1C/C=C1/C(=O)OC[C@H]1OC(C)=O | 20.1 µM | 7.95 µM | 14.8 µM | 5.02 µM | > 50 µM | 21.6 µM | 6.64 µM | 22.5 µM | 28.1 µM
C=C1CC[C@@H]2[C@](C)(COC(C)=O)[C@H](OC(C)=O)CC[C@@]2(C)[C@@H]1C[C@H](SC(=S)N1CCc2ccccc2C1)C1=CCOC1=O | 7.19 µM | 3.95 µM | 5.59 µM | 5.55 µM | 25.1 µM | 7.08 µM | 4.38 µM | 20.1 µM | 25 µM
C=C1CC[C@@H]2[C@](C)(COC(C)=O)[C@H](OC(C)=O)CC[C@@]2(C)[C@@H]1C[C@H](SC(=S)N1CCC(Cc2ccccc2)CC1)C1=CCOC1=O | 19.7 µM | 5.46 µM | 6.76 µM | 6.42 µM | 29.1 µM | 15.3 µM | 4.85 µM | 28.5 µM | 33.6 µM
C=C1CC[C@@H]2[C@](C)(COC(C)=O)[C@H](OC(C)=O)CC[C@@]2(C)[C@@H]1C[C@H](SC(=S)N1CCN(C(c2ccc(F)cc2)c2ccc(F)cc2)CC1)C1=CCOC1=O | > 50 µM | 24.2 µM | 29.2 µM | 28.3 µM | > 50 µM | > 50 µM | 14.3 µM | > 50 µM | 42.5 µM
C=C1CC[C@@H]2[C@](C)(COC(C)=O)[C@H](OC(C)=O)CC[C@@]2(C)[C@@H]1C[C@H](SC(=S)N1CCN(c2ccc(O)cc2)CC1)C1=CCOC1=O | 4.88 µM | 2.56 µM | 4.91 µM | 5.29 µM | 22.1 µM | 4.93 µM | 5.75 µM | 4.74 µM | 6 µM
C=C1CC[C@@H]2[C@](C)(COC(C)=O)[C@H](OC(C)=O)CC[C@@]2(C)[C@@H]1C[C@H](SC(=S)N1CCN(Cc2ccc3c(c2)OCO3)CC1)C1=CCOC1=O | 11.6 µM | 5.68 µM | 7.51 µM | 9.75 µM | 29.5 µM | 7.91 µM | 4.58 µM | 14.9 µM | 21.4 µM
C=C1CC[C@@H]2[C@](C)(COC(C)=O)[C@H](OC(C)=O)CC[C@@]2(C)[C@@H]1C[C@H](SC(=S)N1CCN(c2ccccc2OC)CC1)C1=CCOC1=O | 8.08 µM | 4.72 µM | 5.59 µM | 7.62 µM | 28.5 µM | 6.58 µM | 5.76 µM | 14.3 µM | 17.8 µM
C=C1CC[C@@H]2[C@](C)(COC(C)=O)[C@H](OC(C)=O)CC[C@@]2(C)[C@@H]1C[C@H](SC(=S)N1CCN(c2ccccc2)CC1)C1=CCOC1=O | 9.59 µM | 6.53 µM | 6.47 µM | 9.27 µM | 28.9 µM | 8.08 µM | 4.3 µM | 15.6 µM | 23.5 µM
C=C1CC[C@@H]2[C@](C)(COC(C)=O)[C@H](OC(C)=O)CC[C@@]2(C)[C@@H]1C[C@H](SC(=S)N1CCN(C(c2ccccc2)c2ccc(Cl)cc2)CC1)C1=CCOC1=O (stereo partly specified) | > 50 µM | 21.7 µM | > 50 µM | 27.7 µM | > 50 µM | > 50 µM | 22.6 µM | > 50 µM | > 50 µM
C=C1CC[C@@H]2[C@](C)(COC(C)=O)[C@H](OC(C)=O)CC[C@@]2(C)[C@@H]1C[C@H](SC(=S)N1CCN(c2ccc(C)cc2)CC1)C1=CCOC1=O | 17.5 µM | 6.06 µM | 6.49 µM | 14.8 µM | 27.8 µM | 8.29 µM | 5.5 µM | 28 µM | 19.4 µM
C=C1CC[C@@H]2[C@](C)(COC(C)=O)[C@H](OC(C)=O)CC[C@@]2(C)[C@@H]1C[C@H](SC(=S)N1CCOCC1)C1=CCOC1=O | 4.79 µM | 2.93 µM | 5.16 µM | 5.24 µM | 14.8 µM | 4.14 µM | 5.74 µM | 9.25 µM | 5.96 µM
C=C1CC[C@@H]2[C@](C)(COC(C)=O)[C@H](OC(C)=O)CC[C@@]2(C)[C@@H]1C[C@H](SC(=S)N(Cc1ccccc1)C(C)C)C1=CCOC1=O | 8.64 µM | 3.75 µM | 5.52 µM | 5.29 µM | 22.5 µM | 6.73 µM | 4.06 µM | 20.3 µM | 24.8 µM
C=C1CC[C@@H]2[C@](C)(COC(C)=O)[C@H](OC(C)=O)CC[C@@]2(C)[C@@H]1C[C@H](SC(=S)N(C)Cc1ccccc1)C1=CCOC1=O | 8.63 µM | 0.59 µM | 4.83 µM | 1.36 µM | 6.94 µM | 6.22 µM | 2.17 µM | 6.92 µM | 25.3 µM
C=C1CC[C@@H]2[C@](C)(COC(C)=O)[C@H](OC(C)=O)CC[C@@]2(C)[C@@H]1C[C@H](SC(=S)N1CCN(C(c2ccccc2)c2ccccc2)CC1)C1=CCOC1=O | > 50 µM | 42.3 µM | > 50 µM | > 50 µM | > 50 µM | > 50 µM | 36.5 µM | > 50 µM | > 50 µM
C=C1CC[C@@H]2[C@](C)(COC(C)=O)[C@H](OC(C)=O)CC[C@@]2(C)[C@@H]1C[C@H](SC(=S)N1CCN(Cc2ccc(Cl)cc2)CC1)C1=CCOC1=O | 21.6 µM | 5.56 µM | 6.76 µM | 6.22 µM | 32.8 µM | 13.7 µM | 4.8 µM | 26.2 µM | > 50 µM
C=C1CC[C@@H]2[C@](C)(COC(C)=O)[C@H](OC(C)=O)CC[C@@]2(C)[C@@H]1C[C@H](SC(=S)N(Cc1ccccc1)Cc1ccccc1)C1=CCOC1=O | 7.64 µM | 4.76 µM | 5.67 µM | 6.02 µM | 22.9 µM | 6.54 µM | 4.94 µM | 7.22 µM | 8.66 µM
C=C1CC[C@@H]2[C@](C)(COC(C)=O)[C@H](OC(C)=O)CC[C@@]2(C)[C@@H]1C[C@H](SC(=S)N1CCN(C(=O)C2COc3ccccc3O2)CC1)C1=CCOC1=O (stereo partly specified) | 17.3 µM | 3.92 µM | 6.16 µM | 5.59 µM | 23.4 µM | 9.18 µM | 3.4 µM | 25.5 µM | 22.7 µM
C=C1CC[C@@H]2[C@](C)(COC(C)=O)[C@H](OC(C)=O)CC[C@@]2(C)[C@@H]1C[C@H](SC(=S)N1CCN(c2ccccc2F)CC1)C1=CCOC1=O | 8.63 µM | 6.05 µM | 5.22 µM | 9.39 µM | 27.9 µM | 7.06 µM | 5.74 µM | 9.53 µM | 18.9 µM
C=C1CC[C@@H]2[C@](C)(COC(C)=O)[C@H](OC(C)=O)CC[C@@]2(C)[C@@H]1C[C@H](SC(=S)N1CCc2ccccc2C1c1ccccc1)C1=CCOC1=O (stereo partly specified) | 9.39 µM | 5.6 µM | 6.81 µM | 6.44 µM | 29.8 µM | 9.63 µM | 5.33 µM | 23.4 µM | 18.1 µM
C=C1CC[C@@H]2[C@](C)(COC(C)=O)[C@H](OC(C)=O)CC[C@@]2(C)[C@@H]1C[C@H](SC(=S)N(C)Cc1ccc(F)cc1)C1=CCOC1=O | 7.78 µM | 0.68 µM | 5.15 µM | 3.04 µM | 11.6 µM | 6.14 µM | 3.59 µM | 16.9 µM | 25.7 µM
C=C1CC[C@@H]2[C@](C)(COC(C)=O)[C@H](OC(C)=O)CC[C@@]2(C)[C@@H]1C[C@H](SC(=S)N1CCN(c2ncccn2)CC1)C1=CCOC1=O | 5.73 µM | 0.84 µM | 5.3 µM | 5.3 µM | 18 µM | 4.53 µM | 4.31 µM | 7.2 µM | 6.92 µM
C=C1CC[C@@H]2[C@](C)(COC(C)=O)[C@H](OC(C)=O)CC[C@@]2(C)[C@@H]1C[C@H](SC(=S)N(CC)Cc1ccncc1)C1=CCOC1=O | 7.07 µM | 2.48 µM | 5.66 µM | 4.05 µM | 9.42 µM | 4.29 µM | 5.85 µM | 18 µM | 17.1 µM
C=C1CC[C@@H]2[C@](C)(CO)[C@H](O)CC[C@@]2(C)[C@@H]1C/C=C1/C(=O)OC[C@H]1O [ANDROGRAPHOLIDE] | 23.6 µM | 8.48 µM | 9.36 µM | 17.7 µM | 32 µM | 8.91 µM | 6.52 µM | 34.8 µM | 31.7 µM
Cc1c2ccncc2c(C)c2c1[nH]c1ccccc12 [ELLIPTECINE] | 2.43 µM | 1.79 µM | 1.81 µM | 2.43 µM | 2.25 µM | 2.16 µM | 1.79 µM | 2.19 µM | 1.92 µM

— ChEMBL document CHEMBL4622915, “Design and synthesis of C-12 dithiocarbamate andrographolide analogues as an anticancer agent” (Bioorg Med Chem Lett, 2020)
